Entries after “also recorded” stand apart in the source; their conditions may differ. Where two headings read alike, the source gives them in different places.
Legend:
tubulin = experiment: Inhibition of [3H]colchicine binding to tubulin; settings: 1.0 µM tubulin, 5.0 µM [3H]colchicine
[1] = system: PC3-DAB2IP-luc human prostate tumor xenograft; experiment: In vivo vascular disruption by dynamic bioluminescence imaging; design: species or system rat
Procedure, shortened: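 Three male […] rats (about 6 weeks old, 100-120 g) carried s.c. right-thigh PC3-DAB2IP-luc tumors (5 X 10⁵ cells in 30% Matrigel), treated once tumors reached ≥1 cm diameter. Prodrug in saline was given IP as single or sequential doses, with CA4P IP as control. Under 3% isoflurane, 120 mg/kg D-luciferin was injected s.c. in the neck, fresh at each session. Tumor-ROI light emission was imaged over about 30 min at baseline, 4 h and 24 h.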

tumor vasculature = settings: 30 mg/kg, rats; cited from earlier work
[2] = system: purified bovine brain tubulin; experiment: Inhibition of tubulin polymerization; type: biochemical; settings: cell-free assay
[3] = system: SK-OV-3 (ovarian) cancer cell line; experiment: SRB growth inhibition assay, SK-OV-3; type: cell-based; settings: Homo sapiens, SK-OV-3, 48 h, read-out: GI50 (μM) SRB assay SK-OV-3
[4] = system: DU-145 (prostate) cancer cell line; experiment: SRB growth inhibition assay, DU-145; type: cell-based, human; settings: read-out: GI50 (μM) SRB assay DU-145
[5] = system: NCI-H460 (lung) cancer cell line; experiment: SRB growth inhibition assay, NCI-H460; type: cell-based, human; settings: read-out: GI50 (μM) SRB assay NCI-H460

COc1ccc(/C=C\c2cc(OC)c(OC)c(OC)c2)cc1O [CA4, combretastatin A-4, reference compound]
% Inhibition of colchicine binding ± SD (tubulin; compound at 1 μM): 84 ± 3%

COc1ccc(/C=C\c2cc(OC)c(OC)c(OC)c2)cc1OP(=O)([O-])[O-].[Na+].[Na+] [CA4P, combretastatin A-4 phosphate, reference compound]
Extent and longevity of diminished BLI signal compared with 40 mg/kg 69 ([1]; 30 mg/kg IP, rat): very similar effect
Vascular shutdown (tumor vasculature): extensive vascular shutdown

COCCOCCOc1c(OC)ccc2c1CCCC=C2c1cc(OC)c(OC)c(OC)c1 [Compound 8, 3-Methoxy-4-(2-(2-methoxyethoxy)ethoxy)-9-(3,4,5-trimethoxyphenyl)-6,7-dihydro-5H-benzo[7]annulene]
Inhibition of tubulin polymerization (in words) [2]: loss of inhibitory activity

COc1cc(C2=CCCCc3c2ccc(OC)c3OCCO)cc(OC)c1OC [Compound 11, 2-((3-Methoxy-9-(3,4,5-trimethoxyphenyl)-6,7-dihydro-5H-benzo[7]annulen-4-yl)oxy)ethan-1-ol]
Inhibition of tubulin polymerization (in words) [2]: loss of inhibitory activity

COc1ccc2c(c1O)CCCC(O)C2(O)c1cc(OC)c(OC)c(OC)c1 (stereo not drawn) [Compound 15, 2-Methoxy-5-(3,4,5-trimethoxyphenyl)-6,7,8,9-tetrahydro-5H-benzo[7]annulene-1,5,6-triol]
% Inhibition of colchicine binding ± SD (tubulin; compound at 5 μM): 0 (5 μM) %

COc1ccc2c(c1CO)CCCC=C2c1cc(OC)c(OC)c(OC)c1 [Compound 28, (3-Methoxy-9-(3,4,5-trimethoxyphenyl)-6,7-dihydro-5H-benzo[7]annulen-4-yl)methanol]
GI50 [3]: 40.3 nM

COc1cc(C2(O)C=CCCc3c2ccc(OC)c3OC)cc(OC)c1OC (stereo not drawn) [Compound 56, 1,2-Dimethoxy-5-(3,4,5-trimethoxyphenyl)-8,9-dihydro-5H-benzo[7]annulen-5-ol]
Inhibition of tubulin polymerization (in words) [2]: lack of tubulin activity
% Inhibition of colchicine binding ± SD (tubulin; compound at 5 μM): 0 (5 μM) %

COc1cc(C2CCc3c(ccc(OC)c3OC)C(=O)C2)cc(OC)c1OC (stereo not drawn) [Compound 57, 1,2-Dimethoxy-7-(3,4,5-trimethoxyphenyl)-6,7,8,9-tetrahydro-5H-benzo[7]annulen-5-one]
Inhibition of tubulin polymerization (in words) [2]: lack of activity
% Inhibition of colchicine binding ± SD (tubulin; compound at 5 μM): 0 (5 μM) %

COc1ccc2c(c1O)CC=CC=C2c1cc(OC)c(OC)c(OC)c1 [Compound 68, 3-Methoxy-9-(3,4,5-trimethoxyphenyl)-5H-benzo[7]annulen-4-ol]
GI50 [3]: 6.9 nM
GI50 ([4]; Homo sapiens, DU-145, 48 h): 97.6 nM

COc1cc(C2=CC=CCc3c2ccc(OC)c3OP(=O)([O-])[O-])cc(OC)c1OC.[Na+].[Na+] [Compound 69, Sodium 3-methoxy-9-(3,4,5-trimethoxyphenyl)-5H-benzo[7]annulen-4-yl phosphate]
Inhibition of tubulin polymerization (in words) [2]: inactive
GI50 [3]: 15.3 nM
GI50 ([4]; Homo sapiens, DU-145, 48 h): 23.9 nM
Change in BLI light emission / vascular perturbation ([1]; 10 mg/kg IP, rat): minimal change in light emission; also recorded: no vascular perturbation
Recovery of BLI signal ([1]; 40 mg/kg IP, 24 h, rat): substantial recovery
Appearance of the rats ([1]; 40 mg/kg IP, 48 h): appeared healthy
Tolerability ([1]; 80 mg/kg IP, rat): well tolerated
Vascular disruption at the higher dose ([1]; 80 mg/kg IP, rat, compared with 40 mg/kg): did not show additional vascular disruption

COc1ccc2c(c1O)CCCC=C2c1cc(OC)c(OC)c(OC)c1 [KGP18, 3-Methoxy-9-(3,4,5-trimethoxyphenyl)-6,7-dihydro-5H-benzo[7]annulen-4-ol, reference compound]
GI50 [3]: 0.0543 nM
GI50 ([5]; Homo sapiens, NCI-H460, 48 h): 0.0418 nM
GI50 ([4]; Homo sapiens, DU-145, 48 h): 0.0249 nM

N-(1-hydroxy-2-methoxy-5-(3,4,5-trimethoxyphenyl)-6,7,8,9-tetrahydro-5H-benzo[7]annulen-7-yl)acetamide [Compound 49]
% Inhibition of colchicine binding ± SD (tubulin; compound at 5 μM): 0.4 ± 0.6 (5 μM) %
GI50 ([5]; NCI-H460, 48 h treatment): 334 nM
GI50 ([4]; DU-145, 48 h treatment): 1200 nM
